Published values collected from several papers.
Protocols differ between the studies behind these lines.
Observed: cell growth or viability

| Structure (SMILES) | cell line | assay | setting | IC50 [µM] |
| --- | --- | --- | --- | --- |
| FC(F)(F)c1ccc(C(c2c[nH]c3ccccc23)c2c[nH]c3ccccc23)cc1 | PPC-1 | ATP luminescence | 22 h | 17.6 |
| O=C1NCCc2[nH]c(-c3ccncc3)cc21 | SR |  |  | 0.286 |
| CC(=O)O[C@H]1C(=O)[C@@]2(C)[C@H]([C@H](OC(=O)c3ccccc3)[C@]3(O)C[C@H](OC(=O)[C@H](O)[C@@H](NC(=O)c4ccccc4)c4ccccc4)C(C)=C1C3(C)C)[C@]1(OC(C)=O)CO[C@@H]1C[C@@H]2O | COR-L23 | SRB |  | 0.0021 |
| O=C1Nc2ccc(Br)cc2/C1=N/NC(=O)c1cc2ccccc2[nH]1 | ZR75 |  |  | 21.9 |
| O=C(Nc1ccc2[nH]ncc2c1)c1cccc(NC(=S)Nc2ccc(C(F)(F)F)cc2)c1 | KM12 | ATP luminescence | 72 h | 23.1 |
| CC(=O)Oc1ccc2c(c1)C(C)=CC(C)(C)N2Cc1ccccc1 | Hep3B | MTT | 72 h | 8 |
| CC(C)C(=O)Nc1ccc([N+](=O)[O-])c(C(F)(F)F)c1 | Hep3B | CCK-8 | 48 h | > 50 |
| CCC(C(=O)COc1c(F)c(F)cc(F)c1F)n1cc([C@@](C)(NCc2ccc3ncccc3c2)C2CCC2)nn1 (mixture of isomers) | BESM |  | 72 h | > 10 |
| O=C(Nc1cccc(C(=O)Nc2ccc3[nH]ncc3c2)c1)Nc1ccccc1C(F)(F)F | KM12 | ATP luminescence | 72 h | 43.7 |
| COc1ccc2c(c1)/C(=N/NC(=O)c1cc3ccccc3[nH]1)C(=O)N2 | ZR75 |  |  | 17.9 |
| CCCCC(C(=O)COc1c(F)c(F)cc(F)c1F)n1cc([C@](C)(CC(C)C)NCc2ccc3ncccc3c2)nn1 (stereo partly shown) | BESM |  | 72 h | > 10 |
| CC(C)C[C@H](NC(=O)[C@H](Cc1ccccc1)NC(=O)c1cnccn1)B(O)O | CAKI-2 | ATP luminescence |  | 0.024 |
| CCC(C(=O)COc1c(F)c(F)cc(F)c1F)n1cc([C@@](C)(NCc2ccc3ncccc3c2)C(C)C)nn1 (stereo partly shown) | BESM |  | 72 h | > 10 |
| O=C1Nc2ccc(Cl)cc2/C1=N/NC(=O)c1cc2ccccc2[nH]1 | ZR75 |  |  | 18 |
| COc1cc(N2CCC(N3CCN(C)CC3)CC2)ccc1Nc1ncc(Cl)c(Nc2ccccc2S(=O)(=O)C(C)C)n1 | Rh41 |  | 72 h | 0.07 |
| O=C(Nc1cccc(C(=O)Nc2ccc3[nH]ncc3c2)c1)Nc1ccccc1Cl | KM12 | ATP luminescence | 72 h | > 50 |

| Structure (SMILES) | cell line | assay | setting | IC50 [µM] |
| --- | --- | --- | --- | --- |
| COc1cc(C2Oc3cc([C@H]4Oc5cc(O)cc(O)c5C(=O)[C@@H]4O)ccc3OC2CO)ccc1O (stereo partly shown) | Hep3B | CCK-8 | 72 h | 7.21 |
| O=C(Nc1cccc(C(=O)Nc2ccc3[nH]ncc3c2)c1)Nc1ccccc1F | KM12 | ATP luminescence | 72 h | 48.3 |
| C[C@H]1[C@@H](O)O[C@@H]2O[C@@]3(C)CC[C@H]4[C@H](C)CC[C@@H]1[C@@]24OO3 | Hep3B | CCK-8 | 48 h | > 50 |
| O=C(Nc1cccc(Cl)c1)Nc1cccc(C(=O)Nc2ccc3[nH]ncc3c2)c1 | KM12 | ATP luminescence | 72 h | > 50 |
| O=C1Nc2ccccc2/C1=N/NC(=O)c1cc2ccccc2[nH]1 | ZR75 |  |  | 22.7 |
| COC(=O)/C=C/C=C/c1ccc2c(c1)OCO2 | COR-L23 | SRB |  | 95.6 |
| O=C1Nc2ccc(F)cc2/C1=N/NC(=O)c1cc2ccccc2[nH]1 | ZR75 |  |  | > 30 |
| O=C(Nc1ccc(Br)cc1)Nc1cccc(C(=O)Nc2ccc3[nH]ncc3c2)c1 | KM12 | ATP luminescence | 72 h | > 50 |
| CCC(C(=O)COc1c(F)c(F)cc(F)c1F)n1cc([C@](C)(CC(C)C)NCc2ccc3ncccc3c2)nn1 (stereo partly shown) | BESM |  | 72 h | > 10 |
| CN1C(=O)/C(=N\NC(=O)c2cc3ccccc3[nH]2)c2cc(Cl)ccc21 | ZR75 |  |  | 0.84 |
| COc1cc2c(Oc3ccc(NC(=O)C4(C(=O)Nc5ccc(F)cc5)CC4)cc3F)ccnc2cc1OCCCN1CCOCC1 | Rh41 |  | 72 h | 0.59 |
| O=C(Nc1cccc(F)c1)Nc1cccc(C(=O)Nc2ccc3[nH]ncc3c2)c1 | KM12 | ATP luminescence | 72 h | 41.5 |
| COc1cc(Nc2nccc(-c3cnn4nc(OC)ccc34)n2)cc(C(F)(F)F)c1 | CAKI-2 | ATP luminescence |  | 0.2 |
| O=C(Nc1ccc(C(F)(F)F)cc1)Nc1cccc(C(=O)Nc2ccc3[nH]nc(-c4ccccc4)c3c2)c1 | KM12 | ATP luminescence | 72 h | > 50 |
| Cc1[nH]c(/C=C2\C(=O)Nc3ccc(S(=O)(=O)N(C)c4cccc(Cl)c4)cc32)c(C)c1C(=O)N1CCN(C)CC1 | Rh41 |  | 72 h | 1.84 |
